The IC50 is the concentration at which inhibition is half-maximal. Low readings indicate higher potency, high ones lower potency.

Consider eight substances from publication PMC8419023 (Structure (London, England : 1993), 2021).

One assay concerns CDK2. As to the kind of experiment: GST pull down, CDK2 in isolation. The assay is classed as binding, human. The settings on record: HEPES pH 7.5; 1 h, 4°C; SDS-PAGE; two experiments; Figure 1C.
Another assay relates to cyclin A. The assay is described as follows: GST pull down, cyclin A in isolation. The note with it: HEPES pH 7.5; 1 h, 4°C; SDS-PAGE; two experiments; Figure 1C. The assay is classed as binding, human. The essentials: (§1)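 Bacterially expressed proteins: CDK2 (1–298) as a GST fusion, cyclin A (1–432 or 173–432) as a 6XHis fusion. […] Incubated 1 h at 4 °C with mild agitation, washed three times in binding buffer, and bound material analysed by SDS-PAGE; repeated 2–3 times.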

The target in assay [1] is CDK2-cyclin A (Homo sapiens, UniProt P20248+P24941). The assay is described as follows: GST pull down, CDK2-cyclin A. It is filed as binding. The settings on record: 1 h, 4°C, SDS-PAGE, two experiments; for binding of N-terminal deletions to GST:CDK2-cyclin A: GST CDK2-cyclin A^173−432 with Skp1-Skp2 deletions, Figure 1D; for binding of GST-tagged Skp2 N-terminal fragments to CDK2-cyclin A^1−432: GST pull-down, Figure 4B. A digest of the protocol: as §1

The subject of assay [2] is CDK2-cyclin A. The note with it: ref Ji et al., 2006; cited from earlier work.
In a further assay the test system is CDK2-cyclin A^173−432. As to the kind of experiment: Protein kinase assay, Bora^1−224 phosphorylation by CDK2-cyclin A. It is filed as biochemical, human. The note with it: 3 nM CDK2-cyclin A, 30°C, 30 min, Figure 7A.
Assay [3] has as its target CDK2-cyclin A (Surface 2, hydrophobic patch). The assay is described as follows: Fluorescence polarization displacement of FITC-p27^27−36 from CDK2-cyclin A. The settings on record: 25 nM FITC-p27^27−36, CDK2-cyclin A 6.25 μM, HEPES pH 7.5, 30 min, N=4. The assay is classed as binding, human. In general terms: Fluorescence polarisation rises when a labelled molecule tumbles more slowly, as on binding a larger partner.

No end group written: not given here.

Take “GST-Skp2^1−424: GST-tagged full-length Skp2”: the “pull down of CDK2 in isolation” value in the assay on CDK2 is on record as “not CDK2 in isolation”. Moreover, in the assay with cyclin A, the “pull down of cyclin A in isolation” value is reported as “could also pull down cyclin A in isolation”.

As to “Skp2^Δ1−16: Skp2 with residues 1 to 16 deleted”, in the assay with CDK2-cyclin A [1], the “binding of N-terminal deletions to GST:CDK2-cyclin A” value is on record as “had no effect on CDK2-cyclin A binding”.

In the case of “Skp2^Δ1−28: Skp2 with residues 1 to 28 deleted”, the “binding of N-terminal deletions to GST:CDK2-cyclin A” value with CDK2-cyclin A [1] is given as “caused a decrease in CDK2-cyclin A binding”.

“Skp2^17−43: GST-tagged Skp2 fragment 17–43 (ATSFTWGWDSSKTSELLSGMGVSALEK; also: GST-tagged (end not given here))”: in the assay with CDK2-cyclin A [1], the “binding of GST-tagged Skp2 N-terminal fragments to CDK2-cyclin A^1−432” value (shortened to “binding … to CDK2-cyclin A^1−432”) is on record as “did not affect binding to CDK2-cyclin A”.

For the substance “Skp2^28−43: GST-tagged Skp2 fragment 28–43 (KTSELLSGMGVSALEK; also: GST-tagged (end not given here))”, the “binding … to CDK2-cyclin A^1−432” value with CDK2-cyclin A [1] was “did abolish binding”.

Consider “Skp2^1−29: GST-tagged Skp2 fragment 1–29 (MHRKHLQEIPDLSSNVATSFTWGWDSSKT; also: GST-tagged (end not given here))”, for which the “binding … to CDK2-cyclin A^1−432” value with CDK2-cyclin A [1] is on record as “A major loss of binding to CDK2-cyclin A”.

Consider p21: CDK inhibitor p21, for which the “competition with the N-terminus of Skp2” value with CDK2-cyclin A [2] was “compete with the N-terminus of Skp2 for binding to CDK2-cyclin A”.

In the case of “Skp2^1−424: full-length Skp2 in complex with Skp1”, the “concentration for complete inhibition of Bora phosphorylation” value in the assay with CDK2-cyclin A^173−432 (10 μM Bora^1–224, 0.75 mM ATP [γ−^32P], pH 7.5, phosphoimager) turned out to be 10 µM. In the assay with CDK2-cyclin A^173−432 (Bora^1–224), the “inhibition of phosphorylation of RxL containing substrate (in words)” value is listed as “completely inhibit Bora phosphorylation in vitro in a manner dependent on its N-terminus”. Further, the IC50 in assay [3] (Figure 3E) stood at 5.3 µM; in assay [3] (Figure 4F), 5.8 µM.
